The term inhibition in vivo denotes the change of the read-out against control, counted positive when it falls. The term IC50 denotes the concentration at which inhibition is half-maximal. Broadly, the LD50 is the dose at which mortality reaches 50%.

Data set [1] concerns Mus musculus. Briefly: Antiinflammatory activity against carrageenan-induced paw edema in Swiss mouse assessed as inhibition of paw edema at 100 mg/kg administered 30 mins prior to carrageenan challenge and measured after 2 hrs by […]-method (reference value: 7.39 +/- 2.475%). The format is functional. Particulars: time 2.5 hrs.
For data set [2], the system named is Mus musculus. Briefly: Antiinflammatory activity in ip dosed leukotriene-induced paw edema in Balb/c mouse assessed as inhibition of paw edema administered 1 hr prior to leukotriene challenge and measured up to 5 hrs. The class given is functional, organism-based. The note with it: time 2-6 hrs. In outline: (§1)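 BALB/c mice of either sex (30–35 g), 8 per group, dosed i.p. with 10% DMSO, reference drug or compound (100 mg/kg). After 1 h, subplantar irritant: PGE2 0.01 µg/ml, bradykinin 20 µg/ml, histamine 0.1 ml of 1 mg/ml, or leukotriene 10 µg/ml.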

A short description of data set [3]: Acute toxicity in Swiss albino mouse assessed as clinical changes in piloerection at 1000 mg/kg, ip administered as single dose measured after 4 hrs. The class given is organism-based. The note with it: in vivo. In outline: (§2)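 Swiss albino mice of either sex (30-35 g), kept at 22-25 °C on a 12 h light/dark cycle with free food and water. Single i.p. dose; controls received normal saline 10 mL/kg. Animals were watched at random for allergic or abnormal behavioural signs during the first 4 h.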

Data set [4] in a line: Acute toxicity in Swiss albino mouse assessed as clinical changes in salivation at 1000 mg/kg, ip administered as single dose measured after 4 hrs. The format is organism-based. The note with it: in vivo. In short, it runs like this: as §2
Data set [5] in a line: Acute toxicity in Swiss albino mouse assessed as drowsiness at 1000 mg/kg, ip administered as single dose measured after 4 hrs. The class given is organism-based. Particulars: in vivo. In outline: as §2
A short description of data set [6]: Acute toxicity in Swiss albino mouse assessed as change in clinical sign of eyes at 1000 mg/kg, ip administered as single dose measured after 4 hrs. The class given is organism-based. The note with it: in vivo. In outline: as §2
Data set [7] can be described thus: Acute toxicity in Swiss albino mouse assessed as clinical changes in perspiration at 1000 mg/kg, ip administered as single dose measured after 4 hrs. The format is organism-based. The note with it: in vivo. In outline:
as §2

Data set [8] in a line: Acute toxicity in Swiss albino mouse assessed as clinical changes in urinary incontinence at 1000 mg/kg, ip administered as single dose measured after 4 hrs. The class given is organism-based. Particulars: in vivo. In outline:
as §2

The nature of data set [9]: Acute toxicity in Swiss albino mouse assessed as clinical changes in fur at 1000 mg/kg, ip administered as single dose measured after 4 hrs. The format is organism-based. The note with it: in vivo. In short, it runs like this: as §2
A short description of data set [10]: Acute toxicity in Swiss albino mouse assessed as convulsion at 1000 mg/kg, ip administered as single dose measured after 4 hrs. The format is organism-based. Particulars: in vivo. In short, it runs like this: as §2
Data set [11] has as its target T1, Prostaglandin G/H synthase 1 (Ovis aries, UniProt P05979).
T1 sequence (P05979 whole entry): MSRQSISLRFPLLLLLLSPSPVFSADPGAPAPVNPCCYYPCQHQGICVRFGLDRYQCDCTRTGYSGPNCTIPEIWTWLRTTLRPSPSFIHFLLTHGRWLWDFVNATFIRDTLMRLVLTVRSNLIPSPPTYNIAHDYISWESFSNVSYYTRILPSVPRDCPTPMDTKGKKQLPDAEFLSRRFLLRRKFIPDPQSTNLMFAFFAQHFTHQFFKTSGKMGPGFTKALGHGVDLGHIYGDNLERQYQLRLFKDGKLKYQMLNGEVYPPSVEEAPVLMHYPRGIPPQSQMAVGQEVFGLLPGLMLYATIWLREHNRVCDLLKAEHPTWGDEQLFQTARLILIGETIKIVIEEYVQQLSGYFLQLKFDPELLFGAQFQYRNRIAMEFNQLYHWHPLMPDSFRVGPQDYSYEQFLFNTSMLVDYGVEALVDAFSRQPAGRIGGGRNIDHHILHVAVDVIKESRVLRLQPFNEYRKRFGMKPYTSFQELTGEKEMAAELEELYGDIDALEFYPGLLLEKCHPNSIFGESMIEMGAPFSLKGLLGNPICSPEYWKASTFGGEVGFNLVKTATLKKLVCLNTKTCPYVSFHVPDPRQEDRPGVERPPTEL
Nature of the data set: Inhibition of sheep COX1 using arachidonic acid as substrate preincubated for 5 mins followed by substrate addition and measured after 5 mins by UV-visible spectrophotometric method. In outline: (§3)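 Enzymes activated for 5 min on ice with cofactor solution of 0.9 mM glutathione, hematin and 0.24 mM TMPD in 0.1 M Tris-HCl pH 8.0; COX-2 at 300 units/ml. Reaction started with 30 mM arachidonic acid stock, run 5 min, absorbance read at 570 nm. IC50 taken from inhibition-vs-concentration plots as means of three determinations. SI = IC50(COX-1)/IC50(COX-2).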

In data set [12] the test system is Mus musculus. Nature of the data set: Antiinflammatory activity against carrageenan-induced paw edema in Swiss mouse assessed as inhibition of paw edema at 25 mg/kg administered 30 mins prior to carrageenan challenge and measured after 2 hrs by […]-method (reference value: 7.39 +/- 2.475%). The class given is functional. Particulars: time 2.5 hrs. For orientation: In the carrageenan paw model, swelling and tenderness develop within hours.

The nature of data set [13]: Acute toxicity in Swiss albino mouse assessed as changes in circulatory signs at 1000 mg/kg, ip administered as single dose measured after 4 hrs. The class given is organism-based. Particulars: in vivo. In outline: as §2
Data set [14] deals with Mus musculus. Nature of the data set: Antiinflammatory activity against carrageenan-induced paw edema in Swiss mouse assessed as inhibition of paw edema at 100 mg/kg administered 30 mins prior to carrageenan challenge and measured after 4 hrs by […]-method (reference value: 14.46 +/- 1.568%). The class given is functional. The note with it: time 4.5 hrs.
Data set [15] has as its system Mus musculus. Nature of the data set: Antiinflammatory activity against carrageenan-induced paw edema in Swiss mouse assessed as inhibition of paw edema at 100 mg/kg administered 30 mins prior to carrageenan challenge and measured after 5 hrs by […]-method (reference value: 7.31 +/- 3.204%). The class given is functional. The note with it: time 5.5 hrs.

The nature of data set [16]: Acute toxicity in Swiss albino mouse assessed as change in clinical sign of mucus membrane at 1000 mg/kg, ip administered as single dose measured after 4 hrs. The format is organism-based. Particulars: in vivo. In outline: as §2
The subject of data set [17] is Mus musculus. Briefly: Antiinflammatory activity against carrageenan-induced paw edema in Swiss mouse assessed as inhibition of paw edema at 50 mg/kg administered 30 mins prior to carrageenan challenge and measured after 3 hrs by […]-method (reference value: 11.41 +/- 3.069%). The class given is functional. Particulars: time 3.5 hrs.
Data set [18] relates to Mus musculus. Briefly: Antiinflammatory activity in bradykinin-induced paw edema in Balb/c mouse assessed as inhibition of paw edema at 100 mg/kg, ip administered 1 hr prior to bradykinin challenge and measured after 3 hrs relative to control. The class given is functional. Particulars: time 4 hrs. In short, it runs like this: as §1
The species entered for a further data set is Homo sapiens. Briefly: Selectivity index, ratio of IC50 for sheep COX1 to IC50 for recombinant human COX2 expressed in baculovirus infected Sf21 cells. In outline: as §3
A short description of data set [19]: Acute toxicity in ip dosed Swiss albino mouse assessed as mortality administered as single dose. The class given is organism-based. The note with it: in vivo. In outline: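 Swiss albino mice of either sex (30-35 g), housed at 22-25 °C with 12 h light/dark and free food and water. Single i.p. dose; the saline control got 10 mL/kg. Deaths were counted 24 h after dosing. Dose table lists groups of 8 male and 8 female mice given 5 to 2000 mg/kg.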

The nature of data set [20]: Inhibition of trypsin (unknown origin) using casein as substrate preincubated for 5 mins followed by substrate addition and measured after 20 mins. On the set-up: species or system Homo sapiens. In short, it runs like this: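 Trypsin 0.06 mg/ml in 20 mM Tris-HCl pH 7.4 with compound at 31.25–1000 µg/ml, 5 min at 37 °C. 0.8% (w/v) casein added, 20 min further, stopped with 70% perchloric acid. After centrifugation, supernatant absorbance read at 217 nm against buffer blank. % inhibition against control; IC50 from plot; three runs.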

Data set [21] is described as follows: Acute toxicity in Swiss albino mouse assessed as ptosis at 1000 mg/kg, ip administered as single dose measured after 4 hrs. The class given is organism-based. Particulars: in vivo. In short, it runs like this:
as §2

`Cc1ccc(C(=O)CC2CC(=O)N(c3ccc(S(N)(=O)=O)cc3)C2=O)cc1` (centres undefined): the inhibition in vivo at 100 mg/kg with Mus musculus [1] turned out to be 63.8%; in the data set on Mus musculus [14], 66.1%; in the data set with Mus musculus [15] it was 68.2%; in the data set with Mus musculus [18] it was 27.1%. For the same molecule, in the data set on Mus musculus [2], the inhibition entry is “Dose-dependent effect”. Besides, the Activity entry in data set [3], in data set [4], in data set [5], in data set [6], in data set [7] and in [8] was “Non-Toxic” throughout. The Activity entry in [9], in [10], in data set [13], in [16] and in data set [21] was “Non-Toxic” each time. Besides, the IC50 in [11] came out at 30.9 µM; in data set [20], 15.3 µM. In the data set with Mus musculus [12], the inhibition in vivo at 25 mg/kg was 53%. In the data set with Mus musculus [17], the inhibition in vivo at 50 mg/kg is 54.2%. Besides, in the data set listed under Homo sapiens, the Ratio IC50 turned out to be 31.5. For the same molecule, the LD50 in [19] was 1000 mg/kg.
In the case of `O=C1CCCCC1C1CC(=O)N(Cc2ccccc2)C1=O` (centres undefined), the inhibition in vivo at 100 mg/kg worked out at 49.6% in the data set on Mus musculus [1], 49.7% with Mus musculus [14], 55.1% in the data set on Mus musculus [15] and 12.4% in the data set with Mus musculus [18]. In the data set on Mus musculus [2], the inhibition result is “Dose-dependent effect”. The Activity entry in [3], in [4], in [5], in data set [6], in data set [7] and in data set [8] was “Non-Toxic” each time. Further, the Activity result in [9], in data set [10], in data set [13], in data set [16] and in [21] was “Non-Toxic” in each case. Besides, the values for the IC50 in data set [11] and in data set [20] were 62.6 µM and 17.5 µM, respectively. For the same molecule, the inhibition in vivo at 25 mg/kg in the data set with Mus musculus [12] was found to be 28.3%. For the same molecule, in the data set on Mus musculus [17], the inhibition in vivo at 50 mg/kg came to 41.1%. In addition, the Ratio IC50 in the data set filed under Homo sapiens was determined as 3.13. For the same molecule, the LD50 in [19] came out at 1000 mg/kg.

The values are drawn from ChEMBL document CHEMBL4715833, “Design, synthesis, in-vitro, in-vivo and in-silico studies of pyrrolidine-2,5-dione derivatives as multitarget anti-inflammatory agents” (Eur J Med Chem, 2020).
